According to ChEMBL document CHEMBL2169867, “Novel β-amino acid derivatives as inhibitors of cathepsin A” (J Med Chem, 2012):
Active and inactive are the calls of the source. No cut-off for these calls is given here.

Assays:
[1] = molecular target: T1, Lysosomal protective protein (Homo sapiens, UniProt P10619); assay: Inhibition of human recombinant Myc-His10-tagged cathepsin A expressed in baculovirus infected Sf9 cells using BodipyFL labeled bradykinin as substrate incubated for 15 mins prior to substrate addition measured after 15 mins by fluorimetric analysis
T1 sequence (P10619 whole entry): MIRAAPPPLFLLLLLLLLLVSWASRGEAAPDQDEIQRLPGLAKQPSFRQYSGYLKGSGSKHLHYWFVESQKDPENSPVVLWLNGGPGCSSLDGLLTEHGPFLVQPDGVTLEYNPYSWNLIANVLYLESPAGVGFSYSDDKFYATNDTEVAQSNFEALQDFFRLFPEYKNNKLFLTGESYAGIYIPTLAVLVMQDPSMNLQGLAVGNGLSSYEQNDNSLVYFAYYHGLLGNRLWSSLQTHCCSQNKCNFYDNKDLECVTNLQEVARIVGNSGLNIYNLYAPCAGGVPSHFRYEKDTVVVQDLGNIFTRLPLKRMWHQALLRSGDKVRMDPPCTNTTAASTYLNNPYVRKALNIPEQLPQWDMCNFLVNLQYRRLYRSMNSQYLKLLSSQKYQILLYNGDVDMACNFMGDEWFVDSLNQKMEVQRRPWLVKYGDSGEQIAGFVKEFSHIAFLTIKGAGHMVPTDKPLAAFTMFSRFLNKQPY

[2] = Permeability across human Caco2 cells; assay type: ADME, cell-based; conditions: Caco-2, read-out: permeability
Neprilysin = Neprilysin (Homo sapiens, UniProt P08473); assay: Inhibition of human recombinant NEP using Mca-RPPGFSAFK(Dnp)-OH as substrate incubated for 15 mins prior to substrate addition measured after 20 to 30 mins by fluorimetric analysis
Neprilysin, sequence (P08473 whole entry): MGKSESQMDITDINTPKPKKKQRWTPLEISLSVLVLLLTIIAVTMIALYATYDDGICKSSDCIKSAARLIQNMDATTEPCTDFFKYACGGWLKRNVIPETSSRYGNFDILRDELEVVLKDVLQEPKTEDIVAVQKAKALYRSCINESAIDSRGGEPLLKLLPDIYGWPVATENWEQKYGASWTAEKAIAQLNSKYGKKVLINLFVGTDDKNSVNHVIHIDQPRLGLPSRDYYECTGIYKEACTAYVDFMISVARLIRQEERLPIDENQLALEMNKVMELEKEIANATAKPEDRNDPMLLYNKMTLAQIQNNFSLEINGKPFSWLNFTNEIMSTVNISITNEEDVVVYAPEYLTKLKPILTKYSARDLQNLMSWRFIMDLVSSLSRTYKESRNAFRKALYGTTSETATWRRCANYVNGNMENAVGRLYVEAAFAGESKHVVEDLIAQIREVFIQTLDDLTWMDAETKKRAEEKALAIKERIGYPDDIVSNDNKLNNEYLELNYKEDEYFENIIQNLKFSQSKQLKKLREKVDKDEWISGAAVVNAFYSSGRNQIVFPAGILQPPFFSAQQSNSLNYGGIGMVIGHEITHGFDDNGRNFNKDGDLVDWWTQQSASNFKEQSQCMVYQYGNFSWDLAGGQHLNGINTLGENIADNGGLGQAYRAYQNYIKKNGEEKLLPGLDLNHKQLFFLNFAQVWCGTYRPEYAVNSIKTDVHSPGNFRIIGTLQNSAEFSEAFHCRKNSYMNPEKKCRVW
Outline: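 Recombinant human NEP and inhibitor preincubated 15 min at room temperature in reaction buffer, then substrate added. Fluorescence read after 20-30 min at room temperature. % inhibition and IC50 calculated against internal high and low controls.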

[3] = AUC (0 to infinity) in Sprague-Dawley rat heart at 10 mg/kg, po; assay type: ADME, organism-based; set-up: time infinity, dose 10 mg/kg, route oral
Outline: (§1)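 Male Sprague-Dawley rats; single oral 10 mg/kg in glycofurol 75 (19%)/Cremophor RH40 (6%)/water (75%). Plasma and heart sampled at eight time points over 24 h, three animals per time point, nonserial design. Heart homogenized with water (2 g per 1 g tissue). Concentrations measured by LC-MS/MS with a structurally related internal standard; AUC(0-inf) taken from plasma concentration-time curves.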

[4] = Cmax in Sprague-Dawley rat plasma at 10 mg/kg, po; assay type: ADME, organism-based; set-up: dose 10 mg/kg, route oral; outline: as §1
Rattus norvegicus [5] = assay: Effect on glomerular filtration rate in Wistar rat assessed as change in creatinine excretion at 30 mg/kg, po relative to vehicle-treated control; assay type: functional, organism-based; set-up: dose 30 mg/kg
Outline: (§2)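 Male Wistar rats dosed po at 30 mg kg⁻¹ day⁻¹. Urine collected over 6 h before and after treatment. Bradykinin measured by commercial RIA; creatinine excretion also determined. Mean ± SEM, n = 9-10; paired t test.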

[6] = Cmax in Sprague-Dawley rat heart at 10 mg/kg, po; assay type: ADME, organism-based; set-up: dose 10 mg/kg, route oral; outline: as §1
[7] = AUC (0 to infinity) in Sprague-Dawley rat plasma at 10 mg/kg, po; assay type: ADME, organism-based; set-up: time infinity, dose 10 mg/kg, route oral; outline: as §1
Rattus norvegicus [8] = assay: Antihypertensive activity in Wistar rat assessed as increase in bradykinin level in urine at 30 mg/kg, po relative to vehicle-treated control; assay type: functional; outline: as §2
Rattus norvegicus [9] = assay: Antihypertensive activity in Wistar rat assessed as bradykinin-dependent diuresis at 1 mg/kg, iv administered as bolus measured as urine flow rate (reference value: 11.6 uL/min); assay type: functional
Cytochrome P450 3A4 = Cytochrome P450 3A4 (Homo sapiens, UniProt P08684); assay: (§3) Induction of CYP3A4 relative to control; assay type: ADME
Cytochrome P450 3A4, sequence (P08684 whole entry): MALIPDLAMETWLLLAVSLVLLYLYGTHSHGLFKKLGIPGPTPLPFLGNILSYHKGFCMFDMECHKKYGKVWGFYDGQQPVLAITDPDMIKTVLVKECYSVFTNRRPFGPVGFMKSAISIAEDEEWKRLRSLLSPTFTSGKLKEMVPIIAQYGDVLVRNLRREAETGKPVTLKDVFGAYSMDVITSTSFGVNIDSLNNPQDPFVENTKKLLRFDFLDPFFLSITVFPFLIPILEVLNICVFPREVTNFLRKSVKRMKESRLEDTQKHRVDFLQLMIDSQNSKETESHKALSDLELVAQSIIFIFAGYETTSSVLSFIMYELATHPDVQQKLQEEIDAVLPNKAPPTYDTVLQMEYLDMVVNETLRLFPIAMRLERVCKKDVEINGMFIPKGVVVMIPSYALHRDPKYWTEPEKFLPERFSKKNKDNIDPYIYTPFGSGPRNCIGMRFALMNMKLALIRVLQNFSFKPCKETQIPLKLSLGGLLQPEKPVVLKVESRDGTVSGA

[10] = molecular target: Cathepsin A (Homo sapiens); assay: Inhibition of cathepsin A
CYP3A4 = CYP3A4 (Homo sapiens, UniProt P08684); assay: as §3; assay type: ADME; conditions: human
CYP3A4, sequence (P08684 whole entry): as above

Mus musculus [11] = assay: Cardioprotective activity against angiotensin 2-induced cardiac hypertrophy in B6.129P2-ApoE/J mouse assessed as left ventricular end systolic pressure at 100 mg/kg/day, po administered BID after 4 weeks (reference value: 139.36 9.79 mmHg); assay type: functional, Heart left ventricle
Mus musculus [12] = assay: Cardioprotective activity against angiotensin 2-induced cardiac hypertrophy in B6.129P2-ApoE/J mouse assessed as heart rate at 100 mg/kg/day, po administered BID after 4 weeks (reference value: 403.23 7.98 bpm); assay type: functional
Mus musculus [13] = assay: Cardioprotective activity against angiotensin 2-induced cardiac hypertrophy in B6.129P2-ApoE/J mouse assessed as ejection fraction at 100 mg/kg/day, po administered BID after 4 weeks (reference value: 51.14 2.49 %); assay type: functional, Heart
Mus musculus [14] = assay: Cardioprotective activity against angiotensin 2-induced cardiac hypertrophy in B6.129P2-ApoE/J mouse assessed as mean arterial pressure at 100 mg/kg/day, po administered BID after 4 weeks (reference value: 99.03 6.82 mmHg); assay type: functional, Heart
Mus musculus [15] = assay: Ratio of left ventricular wet weight to body weight in B6.129P2-ApoE/J mouse at 100 mg/kg/day, po administered BID after 4 weeks (reference value: 5.99 0.28 mg/g); assay type: functional
Mus musculus [16] = assay: Cardioprotective activity against angiotensin 2-induced cardiac hypertrophy in B6.129P2-ApoE/J mouse assessed as left ventricular relaxation time at 100 mg/kg/day, po administered BID after 4 weeks (reference value: 8.73 0.41 ms); assay type: functional, Heart left ventricle
Mus musculus [17] = assay: Toxicity in B6.129P2-ApoE/J mouse assessed as body weight at 100 mg/kg/day, po administered BID after 4 weeks (reference value: 30.48 0.52 g); assay type: organism-based; set-up: route oral; conditions: in vivo, 672 h
Mus musculus [18] = assay: Cardioprotective activity against angiotensin 2-induced cardiac hypertrophy in B6.129P2-ApoE/J mouse assessed as left ventricular wet weight at 100 mg/kg/day, po administered BID after 4 weeks (reference value: 182.03 […]); assay type: functional, Heart left ventricle
Mus musculus [19] = assay: Cardioprotective activity against angiotensin 2-induced cardiac hypertrophy in B6.129P2-ApoE/J mouse assessed as left ventricular end diastolic pressure at 100 mg/kg/day, po administered BID after 4 weeks (reference value: 15.49 1.95 mmHg); assay type: functional, Heart left ventricle

Cc1ccccc1[C@H](CC(=O)O)NC(=O)c1cc(=O)n(-c2ccccc2Cl)[nH]1
IC50 [1]: 57 nM

Cc1ccccc1[C@H](CC(=O)O)NC(=O)c1cc(OCC(=O)C(C)(C)C)n(-c2ccccc2F)n1
Papp [2]: > 2 ×10⁻⁶ cm/s
IC50 [1]: 3 nM

COc1c(Cl)c(C(=O)N[C@@H](CC(=O)O)c2ccccc2C)nn1-c1ccccc1F
IC50 [1]: 110 nM

O=C(O)CC(NC(=O)c1cc(=O)n(-c2ccc(Cl)cc2)[nH]1)c1cc(Cl)ccc1Cl (racemic)
IC50 [1]: > 30000 nM
IC50 (Neprilysin): 300 nM

O=C(O)CC(NC(=O)c1cc(=O)n(-c2ccccc2F)[nH]1)c1ccc(-c2ccc(F)cc2)cc1 (racemic)
IC50 [1]: 25 nM

COc1c(F)c(C(=O)N[C@@H](CC(=O)O)c2ccccc2C)nn1-c1ccccc1F
IC50 [1]: 30 nM

CC(C)(C)[C@@H](O)COc1cc(C(=O)N[C@@H](CC(=O)O)c2ccc(Cl)cc2Cl)nn1-c1ccccc1F
AUC(0-inf) [3]: 2600 ng·h/mL
Cmax [4]: 2670 ng/mL
Papp [2]: > 2 ×10⁻⁶ cm/s
Activity (Rattus norvegicus [5]): inactive
IC50 [1]: 50 nM
Cmax [6]: 872 ng/mL
AUC(0-inf) [7]: 9300 ng·h/mL
fold change (FC) (Rattus norvegicus [8]): 2
Activity (Rattus norvegicus [9]): 36.5 µL/min
Activity (Cytochrome P450 3A4): Not Active
IC50 (Neprilysin): > 1000 nM
inhibition (Neprilysin): inactive

Cc1ccccc1[C@H](CC(=O)O)NC(=O)c1cc(OC[C@@H](O)C(C)(C)C)n(-c2ccccc2F)n1
IC50 [1]: 10 nM

O=C(O)C[C@H](NC(=O)c1cc(=O)n(-c2ccccc2F)[nH]1)c1ccccc1C(F)(F)F
IC50 [1]: 375 nM

O=C(O)CC(NC(=O)c1cc(=O)n(-c2ccccc2)[nH]1)c1ccc(Oc2ccccc2)cc1 (racemic)
IC50 [1]: 200 nM

Cc1ccccc1[C@H](CC(=O)O)NC(=O)c1cc(OC[C@H](O)C(C)(C)C)n(-c2ccccc2F)n1
AUC(0-inf) [3]: 1600 ng·h/mL
Cmax [4]: 1360 ng/mL
Papp [2]: > 2 ×10⁻⁶ cm/s
Activity (Rattus norvegicus [5]): inactive
Cmax [6]: 426 ng/mL
AUC(0-inf) [7]: 5300 ng·h/mL
fold change (FC) (Rattus norvegicus [8]): 2
Activity (Rattus norvegicus [9]): 27.7 µL/min
Activity (Cytochrome P450 3A4): Not Active
IC50 (Neprilysin): > 1000 nM
inhibition (Neprilysin): inactive

Cc1ccccc1[C@H](CC(=O)O)NC(=O)c1nn(-c2ccccc2)cc1O
IC50 [1]: 110 nM

CCOc1cc(C(=O)N[C@@H](CC(=O)O)c2ccccc2C)nn1-c1ccccc1F
IC50 [10]: 15 nM
IC50 [1]: 15 nM
Emax (CYP3A4): 51%

Cc1ccccc1[C@H](CC(=O)O)NC(=O)c1cc(=O)n(-c2cccc(Cl)c2)[nH]1
IC50 [1]: 102 nM

Cc1ccc(C)c(-n2[nH]c(C(=O)NC(CC(=O)O)c3ccc(-c4ccccc4)cc3)cc2=O)c1 (racemic)
IC50 [1]: 803 nM

Cc1ccc(C)c(-n2[nH]c(C(=O)NC(CC(=O)O)c3ccc(F)cc3)cc2=O)c1 (racemic)
IC50 [1]: 5380 nM

Cc1ccccc1[C@H](CC(=O)O)NC(=O)c1cc(=O)n(-c2ccccc2)[nH]1
IC50 [1]: 70 nM

Cc1ccc(F)cc1C(CC(=O)O)NC(=O)c1cc(=O)n(-c2ccccc2F)[nH]1 (racemic)
IC50 [1]: 76 nM

O=C(O)CC(NC(=O)c1cc(=O)n(-c2ccccc2)[nH]1)c1cccc(Cl)c1Cl (racemic)
IC50 [1]: 100 nM
IC50 (Neprilysin): < 60 nM

CC(C)(C)C(=O)COc1cc(C(=O)N[C@@H](CC(=O)O)c2ccc(Cl)cc2Cl)nn1-c1ccccc1F
Papp [2]: > 2 ×10⁻⁶ cm/s
IC50 [1]: 60 nM

Cc1ccc([C@H](CC(=O)O)NC(=O)c2cc(=O)n(-c3ccccc3F)[nH]2)cc1
IC50 [1]: 274 nM

COc1ccccc1[C@H](CC(=O)O)NC(=O)c1cc(=O)n(-c2ccccc2F)[nH]1
IC50 [1]: 357 nM

CC(C)(C)[C@H](O)COc1cc(C(=O)N[C@@H](CC(=O)O)c2ccc(Cl)cc2Cl)nn1-c1ccccc1F
IC50 [1]: 70 nM

Cc1ccccc1[C@@H](CC(=O)O)NC(=O)c1cc(=O)n(-c2ccccc2)[nH]1
IC50 [1]: 7800 nM

Cc1ccccc1[C@H](CC(=O)O)NC(=O)c1cc(=O)n(-c2ccc(F)cc2)[nH]1
IC50 [1]: 87 nM

COc1cn(-c2ccccc2)nc1C(=O)N[C@@H](CC(=O)O)c1ccccc1C
IC50 [1]: 100 nM

O=C(O)CC(NC(=O)c1cc(=O)n(-c2ccccc2F)[nH]1)c1ccccc1 (racemic)
IC50 [1]: 226 nM

O=C(O)CC(NC(=O)c1cc(=O)n(-c2ccc(F)cc2F)[nH]1)c1cccc(Cl)c1Cl (racemic)
IC50 [1]: 120 nM

Cc1ccccc1[C@H](CC(=O)O)NC(=O)c1cc(=O)n(-c2cccc(F)c2)[nH]1
IC50 [1]: 59 nM

Cc1ccccc1[C@H](CC(=O)O)NC(=O)c1cc(OCC2CC2)n(-c2ccccc2F)n1
IC50 [10]: 15 nM
IC50 [1]: 15 nM
Emax (CYP3A4): 72%
IC50 (Neprilysin): 27000 nM

CC(=O)S[C@@H]1CC2=CC(=O)CC[C@]2(C)[C@H]2CC[C@@]3(C)[C@@H](CC[C@@]34CCC(=O)O4)[C@H]12 [SPIRONOLACTONE]
Activity (Mus musculus [11]): 137.39 mmHg
Activity (Mus musculus [12]): 410.78 bpm
Activity (Mus musculus [13]): 58.59%
Activity (Mus musculus [14]): 103.99 mmHg
Ratio (Mus musculus [15]): 5.07 mg/g
Time (Mus musculus [16]): 7.52 ms
Activity (Mus musculus [17]): 28.84 g
Activity (Mus musculus [18]): 145.96 mg
Activity (Mus musculus [19]): 14.93 mmHg

Cc1cccc([C@H](CC(=O)O)NC(=O)c2cc(=O)n(-c3ccccc3F)[nH]2)c1
IC50 [1]: 252 nM
